Measured values: ChEMBL document CHEMBL3045286, “Citrus limonoids and their semisynthetic derivatives as antifeedant agents against Spodoptera frugiperda larvae. A structure-activity relationship study” (2002)

Tested on: Spodoptera frugiperda
Assay: Antifeedant activity against larvae of Spodoptera frugiperda (fall armyworm) at 100 ppm measured every 30 min for 8 hr by binary choice assay relative to control
Assay type: functional
Procedure, shortened: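 Final-stadium larvae aged […], reared on wheatgerm diet, starved 2 h, then held singly in Petri dishes with control and treatment glass-fiber disks (2.1 cm). All disks carried 100 µL of 0.05 M sucrose. Treatment disks received compound in acetone and control disks acetone alone; disks were dried and weighed before and after. Ten larvae per compound. Feeding index = [(C − T)/(C + T)]%, mean ± SEM, Wilcoxon matched-pairs test.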

`CO/N=C1\C[C@H]2C(C)(C)O[C@H]3CC(=O)OC[C@]32[C@H]2CC[C@@]3(C)[C@@H](c4ccoc4)OC(=O)[C@H]4O[C@]43[C@]12C` [LIMONIN-7-METHOXIME] showed an AFI of 76%.
In the case of `CC(=O)O[C@H]1CC(=O)OC(C)(C)[C@@H]2CC(=O)[C@]3(C)[C@H](CC[C@@]4(C)[C@@H](c5ccoc5)OC(=O)[C@H]5O[C@]543)[C@@]12C` [NOMILIN], the AFI is reported as 56%.
`CC1(C)OC(=O)CC[C@]2(C)[C@H]3CC[C@@]4(C)[C@@H](c5ccoc5)OC(=O)[C@H]5O[C@]54[C@]3(C)C(=O)C[C@@H]12` [1,2-DIDEHYDRO-OBACUNONE] gave an AFI of 53%.
`CC(=O)O/N=C1\C[C@H]2C(C)(C)OC(=O)C[C@H](OC(C)=O)[C@]2(C)[C@H]2CC[C@@]3(C)[C@@H](c4ccoc4)OC(=O)[C@H]4O[C@]43[C@]12C` [NOMILIN-7-OXIME ACETATE] gave an AFI of 41%.
For `CO/N=C1\C[C@H]2C(C)(C)OC(=O)C[C@H](OC(C)=O)[C@]2(C)[C@H]2CC[C@@]3(C)[C@@H](c4ccoc4)OC(=O)[C@H]4O[C@]43[C@]12C` [NOMILIN-7-METHOXIME], the AFI was 38%.
In the case of `CC1(C)O[C@H]2CC(=O)OC[C@]23[C@H]2CC[C@@]4(C)[C@@H](c5ccoc5)OC(=O)[C@H]5O[C@]54[C@]2(C)[C@@H](O)C[C@@H]13` [EPILIMONOL], the AFI is reported as 56%.
In the case of `CC(=O)O[C@@H]1C[C@H]2C(C)(C)OC(=O)C=C[C@]2(C)[C@H]2CC[C@@]3(C)[C@@H](c4ccoc4)OC(=O)[C@H]4O[C@]43[C@@]21C` [7-ALPHA-OBACUNYL ACETATE], the AFI is reported as 24%.
With `CC(=O)O[C@H]1CC(=O)OC(C)(C)[C@@H]2C[C@@H](O)[C@]3(C)[C@H](CC[C@@]4(C)[C@@H](c5ccoc5)OC(=O)[C@H]5O[C@@]534)[C@@]12C` [7-ALPHA-NOMILOL] the AFI was 46%.
`CC1(C)OC(=O)C=C[C@]2(C)[C@H]3CC[C@@]4(C)[C@@H](c5ccoc5)OC(=O)[C@H]5O[C@]54[C@]3(C)/C(=N/O)C[C@@H]12` [OBACUNONE-7-OXIME] was tested, and the AFI was 25%.
Work on `CC1(C)O[C@H]2CC(=O)OC[C@]23[C@H]2CC[C@@]4(C)[C@@H]([C@H]5CCOC5)OC(=O)[C@H]5O[C@]54[C@]2(C)C(=O)C[C@@H]13` [EPI-PERHYDROLIMONIN] yielded an AFI of 45%.
In the case of `CC(=O)O/N=C1\C[C@H]2C(C)(C)OC(=O)C=C[C@]2(C)[C@H]2CC[C@@]3(C)[C@@H](c4ccoc4)OC(=O)[C@H]4O[C@]43[C@]12C` [OBACUNONE-7-OXIME ACETATE], the AFI is reported as 21%.
`CC1(C)O[C@H]2CC(=O)OC[C@]23[C@H]2CC[C@@]4(C)[C@@H](c5ccoc5)OC(=O)[C@H]5O[C@]54[C@]2(C)[C@H](O)C[C@@H]13` [LIMONOL] was tested, and the AFI was 68%.
Work on `CC(=O)O[C@H]1C[C@H]2C(C)(C)OC(=O)C=C[C@]2(C)[C@H]2CC[C@@]3(C)[C@@H](c4ccoc4)OC(=O)[C@H]4O[C@]43[C@]12C` [7-BETA-OBACUNYL ACETATE] yielded an AFI of 26%.
In the case of `CC(=O)O[C@@H]1C[C@H]2C(C)(C)O[C@H]3CC(=O)OC[C@]32[C@H]2CC[C@@]3(C)[C@@H](c4ccoc4)OC(=O)[C@H]4O[C@]43[C@@]21C` [LIMONYL ACETATE], the AFI is reported as 45%.
`CC(=O)O[C@H]1C[C@H]2C(C)(C)O[C@H]3CC(=O)OC[C@]32[C@H]2CC[C@@]3(C)[C@@H](c4ccoc4)OC(=O)[C@H]4O[C@]43[C@]12C` [EPI-LIMONYL ACETATE] gave an AFI of 26%.
For `CC(=O)O[C@H]1CC(=O)OC(C)(C)[C@@H]2C/C(=N\O)[C@]3(C)[C@H](CC[C@@]4(C)[C@@H](c5ccoc5)OC(=O)[C@H]5O[C@]543)[C@@]12C` [NOMILIN-7-OXIME], the AFI was 35%.
`CC1(C)O[C@H]2CC(=O)OC[C@]23[C@H]2CC[C@@]4(C)[C@@H]([C@@H]5CCOC5)OC(=O)[C@H]5O[C@]54[C@]2(C)C(=O)C[C@@H]13` [PERHYDROLIMONIN] gave an AFI of 29%.
Compound `CC(=O)O[C@H]1CC(=O)OC(C)(C)[C@@H]2C[C@H](O)[C@]3(C)[C@H](CC[C@@]4(C)[C@@H](c5ccoc5)OC(=O)[C@H]5O[C@@]534)[C@@]12C` [7-BETA-NOMILOL] has an AFI of 35%.
`CC1(C)OC(=O)C=C[C@]2(C)[C@H]3CC[C@@]4(C)[C@@H](c5ccoc5)OC(=O)[C@H]5O[C@]54[C@]3(C)[C@@H](O)C[C@@H]12` [7-BETA-OBACUNOL] showed an AFI of 35%.
`CC1(C)O[C@H]2CC(=O)OC[C@]23[C@H]2CC[C@@]4(C)[C@H](c5ccoc5)OC(=O)[C@H]5O[C@]54[C@]2(C)C(=O)C[C@@H]13` [LIMONIN] was tested, and the AFI was 87%.
For `CC(=O)O[C@H]1CC(=O)OC(C)(C)[C@@H]2C[C@H](OC(C)=O)[C@]3(C)[C@H](CC[C@@]4(C)[C@@H](c5ccoc5)OC(=O)[C@H]5O[C@@]534)[C@@]12C` [7-BETA-NOMILYL ACETATE], the AFI was 46%.
For `CC1(C)OC(=O)C=C[C@]2(C)[C@H]3CC[C@@]4(C)[C@@H](c5ccoc5)OC(=O)[C@H]5O[C@]54[C@]3(C)[C@H](O)C[C@@H]12` [7-ALPHA-OBACUNOL], the AFI was 53%.
`CC1(C)O[C@H]2CC(=O)OC[C@]23[C@H]2CC[C@@]4(C)[C@@H](c5ccoc5)OC(=O)[C@H]5O[C@]54[C@]2(C)/C(=N/O)C[C@@H]13` [LIMONIN-7-OXIME] showed an AFI of 68%.
`CC(=O)O/N=C1\C[C@H]2C(C)(C)O[C@H]3CC(=O)OC[C@]32[C@H]2CC[C@@]3(C)[C@@H](c4ccoc4)OC(=O)[C@H]4O[C@]43[C@]12C` [LIMONIN-7-OXIME ACETATE] was tested, and the AFI was 45%.
`CC1(C)OC(=O)C=C[C@]2(C)[C@H]3CC[C@@]4(C)[C@H](c5ccoc5)OC(=O)[C@H]5O[C@]54[C@]3(C)C(=O)C[C@@H]12` [OBACUNONE] showed an AFI of 68%.
Compound `CO/N=C1\C[C@H]2C(C)(C)OC(=O)C=C[C@]2(C)[C@H]2CC[C@@]3(C)[C@@H](c4ccoc4)OC(=O)[C@H]4O[C@]43[C@]12C` [OBACUNONE-7-METHOXIME] has an AFI of 29%.
